CaV13 ICDI inh = Primary screen for inhibitors of IQ motif and Ca2+-dependent inactivation inhibitor domain binding in CACNA1D, Förster resonance energy transfer in living cells, …. AID 743397. 340,000 tested, 0.098% active. HEK cells, CFP/YFP FRET ICDI-IQ, plate reader, 10 min; percent FRET-ratio fall versus neutral wells. inhibition, % at 12.3 µM;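 active = mean replicate inhibition of at least 30% and at least 1% of replicates passing that level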;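 note: 0% = median of the neutral control wells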
PfHsp90 yeast 2 = growth inhibition of PfHsp90-expressing yeast, primary screen, antimalarial PfHsp90 inhibitor project, S. cerevisiae, BacTiter-Glo luminescence, single point, set 2. BacTiter-Glo ATP, 48 h; yeast lacking PDR1 and PDR3 efflux regulators. inhibition, % at 9.4 µM. 310,000 tested, 0.32% active. AID 504621, 2011;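 active = every replicate shows inhibition above about 80%, whatever the replicate mean, limit read from the data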;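 note: 0% = DMSO neutral controls and 100% = 20 µM radicicol positive controls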
T cruzi inh = inhibitors of intracellular T. cruzi growth, primary screen, luminescence, NIH3T3 host cells | inhibition, % (test concentration not listed) | 300,000 tested, 1.4% active | T. cruzi beta-gal in NIH3T3, 90 h;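 active = mean inhibition across valid replicates above about 55%, limit read from the data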;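 note: signal also drops with host cell toxicity which is not excluded here; 0% = plate median of DMSO wells and 100% = zero luminescence signal; higher percent means less beta-gal luminescence so fewer parasites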
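Assay system: NIH/3T3 fibroblasts plus reporter T. cruzi. Amount: NIH/3T3 cells, 5,000 per well. Buffer or medium: DMEM, 2% fetal bovine serum. Doses: compound pinned at 50 nL/well, DMSO. Schedule: ≥90 h infection period, 3 h prior cell attachment. Signal: luminescent β-galactosidase signal after 60 min lysis. Read-out: parasite load inhibition, %.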
PvdQ inh = P. aeruginosa PvdQ acylase inhibitors, primary screen, biochemical, fluorescence, plate reader and imaging, single point; PvdQ acylase [Pseudomonas aeruginosa LESB58]; purified PvdQ acylase; inhibition, % at 10 µM; 340,000 tested, 0.063% active; AID 488965, 2010; in the data active = inhibition above about 30%, passing the limit was not always enough;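 note: 0% = vehicle neutral wells and 100% = reference inhibitor wells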
HSF1 activator = HSF-1 activators, primary screen, NIH3T3-HGL cells, MG132 stress, luminescence, single point. activation, % at 9 µM. NIH3T3-HGL HSF-1 luciferase reporter, 8 h; 100% = twice DMSO control signal. AID 504408, 2011. 300,000 tested, 1.7% active;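 active = mean replicate activation of at least 50% with a set share of replicates each reaching 50%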;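 note: 0% = median of the neutral control wells and 100% = twice that signal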
N-glyco inh = increase of ERlucT glycosylation luciferase signal, primary screen, N-linked glycosylation inhibitor project, D54 ERlucT cells, luminescence, set 2; 360,000 tested, 0.23% active; reporter increase, % at 12.5 µM; D54 ERlucT glycosylation luciferase reporter, 24 h; percent of 100 nM tunicamycin response;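 active = mean luciferase reporter signal, scaled so untreated is 0 and the glycosylation-blocking control 100, at or above a set limit in every replicate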;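 note: luciferase carries N-glycosylation sites so blocking glycosylation raises the light; 0% = median of neutral control wells and 100% = median of 100 nM tunicamycin wells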
The depositor's hits bear a star; ! = not active in a repeat. In the library only some 3% were active in any assay of this set; here they are far more common.

For O=C1[C@@H]2CSCCS(=O)(=O)N2C(=O)N1C1CCCCC1 the results were CaV13 ICDI inh -5.
Screening Cc1cccc(C)c1OCc1cc(C(=O)N2CCN(c3ccc(F)cc3)CC2)no1 returned CaV13 ICDI inh -6, PfHsp90 yeast 2 -8, T cruzi inh 13, PvdQ inh 10, HSF1 activator 70* and N-glyco inh -6.
CSc1nc2ccc(S(=O)(=O)NC3CCCCC3)cc2s1 was read as PfHsp90 yeast 2 104*, T cruzi inh 6, PvdQ inh -10, HSF1 activator 7 and N-glyco inh -5.
`O=C(c1ccc(N2C(=O)c3ccccc3C2=O)cc1)N1CCN(S(=O)(=O)c2ccccc2F)CC1` gave CaV13 ICDI inh -6 and N-glyco inh -3.
For Cc1[nH]c2ccc(C(=O)N3CCN(c4cccc(Cl)c4)CC3)cc2c1C the results were CaV13 ICDI inh -3, PfHsp90 yeast 2 93*, T cruzi inh -13, PvdQ inh -11, HSF1 activator -14 and N-glyco inh 17.
For c1ccc(COc2ccc(OCCCCN3CCCCC3)cc2)cc1 the results were CaV13 ICDI inh -5, PfHsp90 yeast 2 -9, T cruzi inh 38, PvdQ inh -17, HSF1 activator 15 and N-glyco inh -2.
Screening CC(C)=C[C@@H]1C[C@H](C)[C@H]2CC[C@H](C)c3c(O[C@@H]4O[C@@H](C)[C@@H](O)[C@@H](O)[C@@H]4O)c(O)c(C)c1c32 returned PfHsp90 yeast 2 105*, PvdQ inh -14 and N-glyco inh 0.
`N#CC(c1ccc(Cl)nn1)c1c(F)cccc1Cl` (stereo not given) gave CaV13 ICDI inh -5, PfHsp90 yeast 2 -4, T cruzi inh -4, PvdQ inh 66*, HSF1 activator -34 and N-glyco inh 0.
c1cnc2c(c1)ccc1cccnc12 was read as CaV13 ICDI inh -7, PfHsp90 yeast 2 125*!, T cruzi inh 55*!, PvdQ inh 0, HSF1 activator -13 and N-glyco inh -14.
C/C(=N\NC(=O)c1c[nH]c2ccccc12)c1ccco1 was read as CaV13 ICDI inh -7, PfHsp90 yeast 2 -43, T cruzi inh -8, PvdQ inh -4, HSF1 activator 8 and N-glyco inh -1.
`O=C(Nc1ccc(S(=O)(=O)NC2=NCCCCC2)cc1)c1cccc(OC(F)F)c1` gave CaV13 ICDI inh -5 and N-glyco inh 3.
For NC(=Nc1nc(-c2ccccn2)cc2ccccc12)c1ccccn1 the results were CaV13 ICDI inh -9, PfHsp90 yeast 2 142*, PvdQ inh -1, HSF1 activator 57* and N-glyco inh -8.
Screening C=CCOc1c(Cl)cc(CNCCCN2CCOCC2)cc1OC returned CaV13 ICDI inh -3, PfHsp90 yeast 2 6, T cruzi inh 56*, PvdQ inh -16, HSF1 activator 20 and N-glyco inh 2.
For CC1(C)CC(N2CCCCC2)=CC(=[N+]2CCCCC2)C1 the results were CaV13 ICDI inh -4, PfHsp90 yeast 2 -8, T cruzi inh 77*, PvdQ inh -10, HSF1 activator -6 and N-glyco inh 0.
For c1ccc(C2[C@H]3CN(Cc4cccnc4)[C@H](c4ccccc4)C34CC2(c2ccccc2)C4)cc1 (stereo not given in full) the results were CaV13 ICDI inh -11, T cruzi inh 36, PvdQ inh -4, HSF1 activator -9 and N-glyco inh -4.
O=C(COC(=O)Cc1ccccc1F)Nc1ccc(SC(F)F)cc1 was read as CaV13 ICDI inh -6, PfHsp90 yeast 2 -13, T cruzi inh -31, PvdQ inh -14, HSF1 activator -8 and N-glyco inh 2.
`CCOC(=O)c1sc(NC(=O)c2ccco2)c(C#N)c1C` gave CaV13 ICDI inh -5, PfHsp90 yeast 2 14, T cruzi inh 4, PvdQ inh -5, HSF1 activator 28 and N-glyco inh 2.

Screens deposited in PubChem BioAssay by Broad Institute.
